Values after ≈ are worked out from the molar mass of the structure shown.
What was measured:
Assay type in all cases: functional
HT-29 = assay: Cytotoxicity against human HT-29 cells after 6 days by MTT assay; settings: HT-29, 144 h, read-out: ED50 (the source's name)
Procedure, shortened: (§1)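 Human cell lines: A549 (lung adenocarcinoma) and HT-29 (colon adenocarcinoma), obtained from a culture collection. The assay follows a previously published procedure.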

P388 = assay: Cytotoxicity against mouse P388 cells after 3 days by MTT assay; settings: P388, 72 h, read-out: ED50 (the source's name)
Procedure, shortened: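 Mouse P-388 lymphocytic leukemia cells, obtained from an academic laboratory. The assay follows a previously published procedure.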

A549 = assay: Cytotoxicity against human A549 cells after 6 days by MTT assay; settings: A549, 144 h, read-out: ED50 (the source's name); procedure, shortened: as §1

Structure (SMILES) | EC50 (HT-29) [µg/mL] | EC50 (P388) [µg/mL] | EC50 (A549) [µg/mL]
C=C1CC[C@@H]2CCC=C(C(=O)C/C(C)=C/C(O)C1)C2(C)C (some centres undefined) [CESPUTULARIN E] | 17.1 (≈ 59.3 µM) | 4.66 (≈ 16.2 µM) | 0.034 (≈ 0.118 µM)
C=C1CC/C=C(\C)C[C@@H](O)C2=C(C)CC[C@@H](CC1)C2(C)C [CESPITULARIN C] | 8.86 (≈ 30.7 µM) | 0.01 (≈ 0.0347 µM) | 0.12 (≈ 0.416 µM)
C=C1CC[C@@H]2CCC3=C(C2(C)C)[C@@](O)(C/C(C)=C/[C@@H](O)C1)OC3=O [CESPITULARIN D] | > 50 | 3.86 (≈ 11.6 µM) | > 50
C=C1CC[C@@H]2CCc3coc(c3C2(C)C)C/C(C)=C/C(O)C1 (some centres undefined) [CESPITULARIN A] | 9.76 (≈ 32.5 µM) | 3.66 (≈ 12.2 µM) | 8.42 (≈ 28 µM)
C=C1CC/C=C(\C)[C@@H]2C(=O)C3=C(CC[C@@H](CC1)C3(C)C)[C@@H]2O [CESPITULARIN G] | > 50 | > 50 | > 50
C=C1CC/C=C(\C)Cc2occ3c2C(C)(C)[C@H](CC1)CC3 [CESPITULARIN B] | 9.25 (≈ 32.5 µM) | 3.23 (≈ 11.4 µM) | 7.96 (≈ 28 µM)
C/C1=C\C[C@@H]2CCC3=C(C(=O)[C@@H]([C@@H](C)CC(=O)C1)[C@H]3O)C2(C)C [CESPITULARIN H] | 23.7 (≈ 74.9 µM) | > 50 | 9.32 (≈ 29.5 µM)
C=C1CC[C@@H]2CCC3=C(C(=O)[C@@H](/C(C)=C/C(O)C1)[C@H]3O)C2(C)C (some centres undefined) [CESPITULARIN F] | > 50 | > 50 | 16.1 (≈ 50.9 µM)

Source: ChEMBL document CHEMBL1150653, “Novel terpenoids from the formosan soft coral Cespitularia hypotentaculata” (2002)
